The values that follow come from ChEMBL document CHEMBL1129605, “Synthesis, structure-activity relationships, and molecular modeling studies of N-(indol-3-ylglyoxylyl)benzylamine derivatives acting at the benzodiazepine receptor” (J Med Chem, 1996).

The target of the first experiment is T1, GABA-A receptor; anion channel (Bos taurus) (UniProt P10063+P08220+P20237+P08219+P10064+P22300). The experiment can be described thus: Gamma AminoButyric Acid(GABA) ratio is the Ki without GABA / Ki with GABA. The class given is protein-complex assay. The essentials: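 Ki for [3H]flunitrazepam displacement from bovine cortical membranes determined both without and with GABA. The ratio is Ki without GABA divided by Ki with GABA.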
On to `O=C(NCc1cccc(O)c1)C(=O)c1c[nH]c2ccccc12`, for which the GABA ratio turned out to be 1.25. Still for that read-out and setting: then `COc1cccc(CNC(=O)C(=O)c2c[nH]c3ccccc23)c1`, with 0.74.

With `COc1ccc(CNC(=O)C(=O)c2c[nH]c3ccccc23)cc1`, the GABA ratio was 1. Same read-out and setting: then `O=C(NCc1ccc(O)c(O)c1)C(=O)c1c[nH]c2ccc(Cl)cc12`, with 1.33.

With `O=C(NCc1cccc(O)c1)C(=O)c1c[nH]c2ccc(Cl)cc12`, the GABA ratio came out at 1.45.

Another experiment has as its target T1, GABA-A receptor; anion channel (Bos taurus). The experiment can be described thus: In vitro inhibition of [3H]- flunitrazepam binding to GABA-A central benzodiazepine receptor of bovine cortical membranes at 10 uM. A digest of the protocol:
(§1)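 Filtration binding of [3H]flunitrazepam to bovine cerebral cortex membranes, freeze–thawed and washed in 50 mM Tris-citrate pH 7.4. […] IC50 taken from log-probit plots and converted to Ki, mean ± SEM of three determinations.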
The inhibition is the relative decrease from the control value, in per cent. Take `O=C(NCc1ccc(Cl)cc1)C(=O)c1c[nH]c2ccc([N+](=O)[O-])cc12`: the inhibition came to 2%. The same measure, in the same setting: the result for `O=C(NCc1cccc(Cl)c1)C(=O)c1c[nH]c2ccc([N+](=O)[O-])cc12` reads 0%; that for `O=C(NCc1ccccc1F)C(=O)c1c[nH]c2ccc([N+](=O)[O-])cc12`, 42%. The same measure, in the same setting: then `O=C(NCc1ccc(Cl)cc1)C(=O)c1c[nH]c2ccc(Cl)cc12`, with 38%; and `O=C(NCc1ccccc1F)C(=O)c1c[nH]c2ccc(Cl)cc12`, with 39%. `O=C(NCc1ccccc1Cl)C(=O)c1c[nH]c2ccc(Cl)cc12`: the inhibition was 40%. Same read-out and setting: then `O=C(NCc1ccc(F)cc1)C(=O)c1c[nH]c2ccc([N+](=O)[O-])cc12`, with 24%.

As to `O=C(NCc1ccc(F)cc1)C(=O)c1c[nH]c2ccc(Cl)cc12`, the inhibition turned out to be 21%.

`COc1cccc(CNC(=O)C(=O)c2c[nH]c3ccccc23)c1`: the inhibition was found to be 97%. Same read-out and setting: then `O=C(NCc1cccc(Cl)c1)C(=O)c1c[nH]c2ccc(Cl)cc12`, with 14%; and `O=C(NCc1ccc(O)c(O)c1)C(=O)c1c[nH]c2ccc(Cl)cc12`, with 96%; and `O=C(NCc1ccccc1Cl)C(=O)c1c[nH]c2ccc([N+](=O)[O-])cc12`, with 48%.

The target of a further experiment is GABA-A receptor; anion channel. Nature of the experiment: In vitro inhibition of [3H]- flunitrazepam binding to GABA-A benzodiazepine receptor of bovine cortical membranes. On the set-up: species or system Bos taurus. A digest of the protocol: as §1
The Ki is a dissociation constant, usually derived from enzyme kinetics or from competition with a known ligand. On to `O=C(NCc1cccc(O)c1)C(=O)c1c[nH]c2ccccc12`, for which the Ki stood at 820 nM.

In the case of `COc1cccc(CNC(=O)C(=O)c2c[nH]c3ccccc23)c1`, the Ki was determined as 290 nM. Compound `COc1ccc(CNC(=O)C(=O)c2c[nH]c3ccccc23)cc1` displayed a Ki of 163 nM.

With `O=C(NCc1ccc(O)c(O)c1)C(=O)c1c[nH]c2ccc(Cl)cc12`, the Ki worked out at 180 nM. Same read-out and setting: then `O=C(NCc1cccc(O)c1)C(=O)c1c[nH]c2ccc(Cl)cc12`, with 570 nM.

For the next experiment, the target named is T1, GABA-A receptor; anion channel (Bos taurus). The experiment can be described thus: Specific [35S]- TBPS binding at high affinity site loated near chloride channel of GABA-A receptor chloride complex. It is filed as protein-complex assay. On the set-up: concentration or dose not given beside the values. The essentials:
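Bovine cerebral cortex membranes, freeze–thawed and washed in 50 mM Tris-citrate pH 7.4, incubated with 5 nM [35S]TBPS for 90 min at 25 °C in the same buffer plus 200 mM KBr and 0.1 mM EDTA. Compounds tested at 0.5 μM in ethanol (≤0.2%) with 1 μM GABA present. Nonspecific binding taken with 600 μM picrotoxinin. Bound ligand collected by filtration and counted by scintillation.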
The compound `O=C1CN=C(c2ccccc2Cl)c2cc([N+](=O)[O-])ccc2N1` returned an Activity of 100%. For the compound `CCOC(=O)c1ncn2c1CN(C)C(=O)c1cc(F)ccc1-2`, the Activity was determined as 15%.

A further experiment shares this target. Nature of the experiment: Inhibition of [3H]- flunitrazepam binding to GABA-A central benzodiazepine receptor of bovine cortical membranes at 10 uM. The essentials:
as §1
Take `COc1ccc(NC(=O)C(=O)c2c[nH]c3ccccc23)cc1`: the inhibition was 0%. In turn, `O=C(NCCCc1ccccc1)C(=O)c1c[nH]c2ccc([N+](=O)[O-])cc12` showed an inhibition of 52%. On the same count and under the same terms, the result for `Cn1cc(C(=O)C(=O)NCc2cccc(O)c2)c2ccccc21` reads 17%.

In turn, `O=C(Nc1ccc(O)cc1)C(=O)c1c[nH]c2ccccc12` came in with an inhibition of 65%. On the same count and under the same terms, the result for `O=C(Nc1ccc(O)cc1)C(=O)c1c[nH]c2ccc(Cl)cc12` reads 23%. Regarding `O=C(Nc1ccccc1)C(=O)c1c[nH]c2ccc([N+](=O)[O-])cc12`, the inhibition is 0%. Same read-out and setting: the result for `O=C(NCCCc1ccccc1)C(=O)c1c[nH]c2ccc(Cl)cc12` reads 32%; that for `O=C(NCc1cccc(O)c1)C(=O)c1c[nH]c2ccccc12`, 91%. Still for that read-out and setting: the result for `COc1ccc(CNC(=O)C(=O)c2c[nH]c3ccccc23)cc1` reads 97%; that for `COc1ccc(NC(=O)C(=O)c2c[nH]c3ccc([N+](=O)[O-])cc23)cc1`, 12%; that for `COc1ccc(NC(=O)C(=O)c2c[nH]c3ccc(Cl)cc23)cc1`, 10%. Still for that read-out and setting: the result for `O=C(Nc1ccccc1)C(=O)c1c[nH]c2ccc(Cl)cc12` reads 0%. `O=C(NCc1cccc(O)c1)C(=O)c1c[nH]c2ccc(Cl)cc12` gave an inhibition of 95%. The same measure, in the same setting: then `O=C(Nc1ccccc1)C(=O)c1c[nH]c2ccccc12`, with 10%.
